Measurements reported in ChEMBL document CHEMBL4842325, “Lanosterol 14α-demethylase (CYP51)/histone deacetylase (HDAC) dual inhibitors for treatment of Candida tropicalis and Cryptococcus neoformans infections” (Eur J Med Chem, 2021).
Converted amounts (≈) assume the structure as drawn. The source made the active and inactive calls. The rule behind the calls is not given here.

Columns and labels:
Candida albicans [1] = experiment: Antifungal activity against fluconazole-sensitive Candida albicans 9770 assessed as inhibition of fungal growth; assay type: functional
Candida tropicalis [2] = experiment: Downregulation of MDR1 mRNA expression in Candida tropicalis 5008 at 4 ug/ml measured after 24 hrs by qRT-PCR analysis; assay type: functional; settings: dose 4.0 µg/ml
Outline: (§1)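 Exponential-phase C. tropicalis 5008 inoculated into 10 mL YPD with compound at several concentrations, DMSO as blank control. Incubated 35 °C for 24 h. Total RNA isolated on columns and reverse-transcribed. Real-time RT-PCR with ACT1 as internal control. Mean of 3 independent assays ± SD.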

Cryptococcus neoformans [3] = experiment: Antifungal activity against fluconazole-sensitive Cryptococcus neoformans H99 assessed as inhibition of cell proliferation at 2 to 8 ug/ml measured for 48 hrs by time growth curve assay; assay type: functional, organism-based; settings: dose 2-8 µg/ml
Outline: (§2)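 Exponential-phase cells from YEPD resuspended in 3 mL fresh RPMI 1640 at 1 × 10⁵ cells/mL (C. tropicalis 5008) or 1 × 10⁶ cells/mL (C. neoformans H99). Compound at several concentrations; cultures shaken at 240 rpm, 30 °C. Growth read as OD₆₃₀ at 0, 6, 12, 24, 36 and 48 h. Done in triplicate.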

Candida tropicalis [4] = experiment: microbe, parasite or virus in culture; assay type: functional; settings: 3890, time 48 hrs
Cryptococcus neoformans [5] = experiment: microbe, parasite or virus in culture; assay type: functional; settings: H99, time 72 hrs
Cryptococcus neoformans [6] = experiment: Inhibition of capsule formation in Cryptococcus neoformans H99 assessed as reduction in capsule size at 50 ug/ml incubated for 24 hrs by laser scanning confocal microscopic analysis; assay type: functional; settings: dose 50.0 µg/ml
Outline: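 Exponential-phase C. neoformans H99 from YEPD resuspended in PBS at 1 × 10⁷ cells/mL. Suspension placed in wells with FBS plus DMEM and compound at several concentrations; untreated group as control. Kept 24 h at 37 °C under 10% CO₂. Cells mixed with India ink and imaged by confocal microscopy at 63×, 10 random fields. Whole-cell and cell-body diameters measured to derive capsule size.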

Cryptococcus neoformans [7] = experiment: Inhibition of biofilm formation in Cryptococcus neoformans H99 at 8 ug/ml incubated for 24 hrs by XTT reduction assay; assay type: functional, organism-based; settings: dose 8.0 µg/ml
Candida albicans [8] = experiment: microbe, parasite or virus in culture; assay type: functional; settings: 4108
Candida tropicalis [9] = experiment: microbe, parasite or virus in culture; assay type: functional; settings: 5008, time 48 hrs
Candida tropicalis [10] = experiment: Antifungal activity against Candida tropicalis 5008 assessed as inhibition of fungal filamentation by measuring reduction in hyphae formation at 8 ug/ml incubated for 7 hrs by cell inverted imaging microscopic analysis; assay type: functional, organism-based; settings: dose 8.0 µg/ml
Outline: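 C. tropicalis 5008 grown to exponential phase in YEPD, diluted to 1 × 10⁵ CFU/mL in spider medium and dosed at several concentrations, with an untreated group for comparison. Incubated 37 °C for 7 h. Cell morphology recorded on a live-cell inverted microscope.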

Candida albicans [11] = experiment: microbe, parasite or virus in culture; assay type: functional; settings: 7781
Candida albicans [12] = experiment: Antifungal activity against fluconazole-sensitive Candida albicans 10061 assessed as inhibition of fungal growth; assay type: functional
Cryptococcus neoformans [13] = experiment: Downregulation of CAP10 gene expression in Cryptococcus neoformans H99 at 2 ug/ml measured after 24 hrs by qRT-PCR analysis; assay type: functional; settings: dose 2.0 µg/ml
Outline: (§3)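 Exponential-phase C. neoformans H99 inoculated into 50 mL YPD with compound. Incubated 35 °C for 24 h, then cultures ground in liquid nitrogen for RNA isolation. Transcript levels of capsule-associated genes quantified by RT-qPCR. Three independent experiments, mean ± SD, t-test.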

Candida tropicalis [14] = experiment: Downregulation of CDR1 mRNA expression in Candida tropicalis 5008 at 4 ug/ml measured after 24 hrs by qRT-PCR analysis; assay type: functional; settings: dose 4.0 µg/ml; outline: as §1
Cryptococcus neoformans [15] = experiment: Downregulation of CAP59 gene expression in Cryptococcus neoformans H99 at 2 ug/ml measured after 24 hrs by qRT-PCR analysis; assay type: functional; settings: dose 2.0 µg/ml; outline: as §3
Candida albicans [16] = experiment: Antifungal activity against fluconazole-sensitive Candida albicans SC5314 assessed as inhibition of fungal growth; assay type: functional
Cryptococcus neoformans [17] = experiment: Antifungal activity against Cryptococcus neoformans H99 infected in ICR mouse model assessed as reduction in fungal burden in brain at 20 mg/kg, po administered once a day for 5 days; assay type: functional, organism-based; settings: time 5.0 day
Outline: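 Immunosuppression by intraperitoneal cyclophosphamide 24 h before infection. Infected on day 0 by intravenous 2 × 10⁵ CFU C. neoformans H99. Oral treatment once daily for 5 consecutive days, starting 24 h post infection; saline group as blank. Brains taken on day 6 and homogenized, dilutions plated on SDA at 35 °C for 48 h. Colonies counted for burden; groups compared by ANOVA.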

Candida tropicalis [18] = experiment: Antifungal activity against fluconazole-resistant Candida tropicalis 5008 assessed as inhibition of cell proliferation at 32 ug/ml measured for 48 hrs by time growth curve assay; assay type: functional, organism-based; settings: dose 32.0 µg/ml; outline: as §2
Candida tropicalis [19] = experiment: Downregulation of ERG11 mRNA expression in Candida tropicalis 5008 at 4 ug/ml measured after 24 hrs by qRT-PCR analysis; assay type: functional; settings: dose 4.0 µg/ml; outline: as §1
Candida albicans [20] = experiment: microbe, parasite or virus in culture; assay type: functional; settings: 0304103
[21] = Inhibition of HDAC in Candida tropicalis 5008 using Boc-Lys(Ac)-AMC as substrate preincubated with protoplast for 12 hrs followed by incubation with substrate for 6 hrs by fluorimetric assay
Outline: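 Whole-cell assay on C. tropicalis 5008, 100 mg wet weight of exponential-phase cells. Cell wall removed with snailase to give protoplasts, which were dispersed in PBS. Protoplasts incubated with compound at 35 °C for 12 h. Boc-Lys(Ac)-AMC then added to a final 30 µM and incubated 37 °C for 6 h. Stop solution added, 37 °C for 2 h. Fluorescence read at Ex 360/Em 460 nm and converted to HDAC inhibition rate.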

Row | SMILES | MIC80 (Candida albicans [1]) [µg/mL] | MIC80 (Candida tropicalis [4]) [µg/mL] | MIC80 (Cryptococcus neoformans [5]) [µg/mL] | MIC80 (Candida albicans [8]) [µg/mL] | MIC80 (Candida tropicalis [9]) [µg/mL] | MIC80 (Candida albicans [11]) [µg/mL] | MIC80 (Candida albicans [12]) [µg/mL] | MIC80 (Candida albicans [16]) [µg/mL] | MIC80 (Candida albicans [20]) [µg/mL] | other results
1 | OC(Cn1cncn1)(Cn1cncn1)c1ccc(F)cc1F [FLUCONAZOLE] | > 64 | 0.5 (≈ 1.63 µM) | 2 (≈ 6.53 µM) | > 64 | > 64 | > 64 | > 64 | 0.5 (≈ 1.63 µM) | > 64 | inhibition (Candida tropicalis [2]): Active; Activity (Cryptococcus neoformans [3]): Active; inhibition (Cryptococcus neoformans [6]): Active; inhibition (Cryptococcus neoformans [7]): Active; Activity (Candida tropicalis [10]): Active; inhibition (Cryptococcus neoformans [13]): inactive; inhibition (Candida tropicalis [14]): Active; inhibition (Cryptococcus neoformans [15]): inactive; Activity (Cryptococcus neoformans [17]): Active; Activity (Candida tropicalis [18]): Active; inhibition (Candida tropicalis [19]): Active
2 | O=C(CCCCCCn1ncn(-c2ccc(CN3CCN(CC(O)(Cn4cncn4)c4ccc(F)cc4F)CC3)cc2)c1=O)NO (centres undefined) | > 64 | > 64 | 64 (≈ 100 µM) |  | > 64 | 32 (≈ 50 µM) |  | > 64 | > 64 | 
3 | O=C(Cc1ccc(OCCCCCN2CCN(CC(O)(Cn3cncn3)c3ccc(F)cc3F)CC2)cc1)NO (centres undefined) | > 64 | 4 (≈ 7.16 µM) | 32 (≈ 57.3 µM) | > 64 | > 64 | > 64 | > 64 | 32 (≈ 57.3 µM) | > 64 | 
4 | O=C(CCCCOc1ccc(CN2CCN(CC(O)(Cn3cncn3)c3ccc(F)cc3F)CC2)cc1)NO (centres undefined) | > 64 | 2 (≈ 3.67 µM) | 8 (≈ 14.7 µM) | 32 (≈ 58.8 µM) | 4 (≈ 7.34 µM) | 4 (≈ 7.34 µM) | > 64 | 1 (≈ 1.84 µM) | 8 (≈ 14.7 µM) | 
5 | O=C(CCCCCCCn1ncn(-c2ccc(CN3CCN(CC(O)(Cn4cncn4)c4ccc(F)cc4F)CC3)cc2)c1=O)NO (centres undefined) | > 64 | > 64 | 32 (≈ 48.9 µM) |  | > 64 | 64 (≈ 97.9 µM) |  | > 64 | 64 (≈ 97.9 µM) | 
6 | O=C(Cc1ccc(OCCCCN2CCN(CC(O)(Cn3cncn3)c3ccc(F)cc3F)CC2)cc1)NO (centres undefined) | > 64 | 32 (≈ 58.8 µM) | 32 (≈ 58.8 µM) | > 64 | > 64 | > 64 | > 64 | > 64 | 32 (≈ 58.8 µM) | 
7 | O=C(CCCCCOc1ccc(CN2CCN(CC(O)(Cn3cncn3)c3ccc(F)cc3F)CC2)cc1)NO (centres undefined) | 32 (≈ 57.3 µM) | 2 (≈ 3.58 µM) | 8 (≈ 14.3 µM) | 16 (≈ 28.6 µM) | 1 (≈ 1.79 µM) | 2 (≈ 3.58 µM) | > 64 | 1 (≈ 1.79 µM) | 32 (≈ 57.3 µM) | 
8 | O=C(Cc1ccc(OCCCOc2ccc(CN3CCN(CC(O)(Cn4cncn4)c4ccc(F)cc4F)CC3)cc2)cc1)NO (centres undefined) | > 64 | 2 (≈ 3.14 µM) | 4 (≈ 6.28 µM) | 32 (≈ 50.3 µM) | 32 (≈ 50.3 µM) | 4 (≈ 6.28 µM) | > 64 | 4 (≈ 6.28 µM) | 32 (≈ 50.3 µM) | 
9 | O=C(NO)c1ccc(CCCCn2ncn(-c3ccc(CN4CCN(CC(O)(Cn5cncn5)c5ccc(F)cc5F)CC4)cc3)c2=O)cc1 (centres undefined) | > 64 | > 64 | 8 (≈ 11.6 µM) | > 64 | > 64 | 16 (≈ 23.3 µM) | > 64 | > 64 | > 64 | 
10 | CCC(C)n1ncn(-c2ccc(N3CCN(c4ccc(OCC5COC(Cn6cncn6)(c6ccc(Cl)cc6Cl)O5)cc4)CC3)cc2)c1=O (centres undefined) [ITRACONAZOLE] |  | > 64 | 0.125 (≈ 0.177 µM) | > 64 | > 64 | > 64 |  | 0.5 (≈ 0.709 µM) | > 64 | 
11 | O=C(CCCOc1ccc(CN2CCN(CC(O)(Cn3cncn3)c3ccc(F)cc3F)CC2)cc1)NO (centres undefined) | > 64 | 4 (≈ 7.54 µM) | 8 (≈ 15.1 µM) | 16 (≈ 30.2 µM) | 4 (≈ 7.54 µM) | 8 (≈ 15.1 µM) | 32 (≈ 60.3 µM) | 4 (≈ 7.54 µM) | 8 (≈ 15.1 µM) | 
12 | O=C(CCCCCCC(=O)Nc1ccccc1)NO [VORINOSTAT] |  |  |  |  |  |  |  |  |  | IC50 [21]: 3.56 µM
13 | O=C(Cc1ccc(OCCCCCCN2CCN(CC(O)(Cn3cncn3)c3ccc(F)cc3F)CC2)cc1)NO (centres undefined) | 16 (≈ 27.9 µM) | 2 (≈ 3.49 µM) | 16 (≈ 27.9 µM) | 16 (≈ 27.9 µM) | 4 (≈ 6.98 µM) | 4 (≈ 6.98 µM) | 16 (≈ 27.9 µM) | 16 (≈ 27.9 µM) | 16 (≈ 27.9 µM) | 
14 | O=C(Cc1ccc(OCCCn2ncn(-c3ccc(CN4CCN(CC(O)(Cn5cncn5)c5ccc(F)cc5F)CC4)cc3)c2=O)cc1)NO (centres undefined) | 32 (≈ 45.5 µM) | 2 (≈ 2.84 µM) | 2 (≈ 2.84 µM) | 4 (≈ 5.68 µM) | 16 (≈ 22.7 µM) | 2 (≈ 2.84 µM) | 32 (≈ 45.5 µM) | 2 (≈ 2.84 µM) | 2 (≈ 2.84 µM) | 
15 | O=C(CCCCCCOc1ccc(CN2CCN(CC(O)(Cn3cncn3)c3ccc(F)cc3F)CC2)cc1)NO (centres undefined) | 32 (≈ 55.9 µM) | 2 (≈ 3.49 µM) | 0.5 (≈ 0.873 µM) | 8 (≈ 14 µM) | 0.5 (≈ 0.873 µM) | 1 (≈ 1.75 µM) | 32 (≈ 55.9 µM) | 1 (≈ 1.75 µM) | 16 (≈ 27.9 µM) | 
16 | C[C@@H](c1ncncc1F)[C@](O)(Cn1cncn1)c1ccc(F)cc1F [VORICONAZOLE] |  | > 64 | 0.0625 (≈ 0.179 µM) | > 64 | > 64 | > 64 |  | < 0.125 | > 64 | 
